High-throughput results deposited in PubChem by several laboratories.
RGS4 act: RGS4 potentiation or activation; HEK293 M3R/inducible RGS4, carbachol calcium flux Fluo4; stronger effect = lower value; B-score at 10 µM; 310,000 compounds, 0.92% hits;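 active = B-score of the integrated calcium signal more than 4 SD below the library mean, with starting fluorescence not abnormally high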;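 note: negative B-score means reduced calcium response which marks RGS4 activation or potentiation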
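Material: Inducible-RGS4 HEK293 cells carrying M3 receptor; also added: carbachol at ECmax as muscarinic agonist stimulus; incubation: compound preincubation 20 min at room temperature before agonist; signal: Fluo4-AM (2 µM) calcium-flux fluorescence, kinetic read; measure: integrated calcium ratio converted to B score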
MrgX1 PAM: human MrgX1 positive allosteric modulation, primary screen; Q96LB2; MrgX1-HEK293, Fluo-4 calcium flux, FDSS; stronger effect = higher value; B-score at 10 µM; 310,000 compounds, 0.63% hits; AID 588675;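 active = plate-corrected calcium response at least 3 library SD above typical, normal starting fluorescence, not activating the receptor alone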;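 note: compound read alongside a low EC10 to EC30 dose of BAM8-22 agonist; peak minus trough fluorescence over baseline measured at the second addition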
RGS4 block: human RGS4 inhibition | P49798 | HEK293 M3R/RGS4 inducible, Fluo-4 calcium flux; stronger effect = higher value; triggered by carbachol at its EC20 | B-score at 10 µM | 310,000 compounds, 0.45% hits | AID 463165;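 active = B-score, a plate-corrected calcium signal, over three deviations above library mean, with baseline fluorescence within five deviations of library mean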;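 note: RGS4 expression induced by doxycycline in cells with stable M3 receptor; B-score is computed from the integrated fluorescence ratio over baseline after carbachol; higher B-score means a larger calcium signal and so more RGS4 inhibition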
MrgX1 antag: antagonists of human MrgX1 receptor; 310,000 compounds, 1.3% hits; MRGX1-HEK293 calcium flux, Fluo-4, BAM8-22 antagonism; stronger effect = lower value; B-score at 10 µM; AID 588676; Q96LB2;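 active = calcium-response B-score plate-corrected more than 3 library SD below zero, starting fluorescence within 5 deviations, no agonist response on first addition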;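 note: peak minus trough fluorescence over baseline after final BAM8-22 challenge near maximal dose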
Cl transport mod: KCC2 (human) Cl- transport modulation; Q9H2X9; KCC2 cells, thallium flux FluoZin-2 fluorescence; B-score of Tl+ flux slope (higher = more flux/activation; lower = inhibition) at 10 µM; 190,000 compounds, 2.2% hits; AID 1456;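 active = thallium flux slope and its plate-corrected score both differing from the plate sample mean at a set confidence after two filtering rounds, in either direction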;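 note: slope of fluorescence scaled to starting intensity during 10 to 20 s after thallium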
MrgX1 ag: agonists of human MrgX1 receptor; B-score at 10 µM; 310,000 compounds, 0.44% hits; Q96LB2; MrgX1-HEK293 cells, Fluo-4 calcium fluorescence, agonist mode; stronger effect = higher value;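 active = calcium response B-score plate-corrected fluorescence ratio at least 3 library SD, with starting fluorescence B-score inside 5 SD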
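System: HEK293 cells stably expressing human MrgX1 receptor; Dosing: test compound in the initial addition of three; Schedule: overnight plating, then 30 min 37 °C plus 30 min room-temperature dye loading; Detection: kinetic calcium dye fluorescence, Fluo-4 NW; Controls: per-plate positive and negative controls for Z′ factor.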
* hit, by the source's call. Hits are enriched below; roughly 4.7% of the tested compounds scored in any of these assays.

How did Cc1ccc(N(Cc2cc3ccccc3[nH]c2=O)C(=O)c2ccco2)c(C)c1 do in these assays?
RGS4 act: inactive; MrgX1 PAM: inactive; RGS4 block: inactive; MrgX1 antag: inactive; MrgX1 ag: inactive

Results for COc1ccc(CNC(=O)C(c2ccc(C)cc2)N(Cc2cccs2)C(=O)c2ccc3c(c2)OCCO3)cc1 (centres undefined) ?
RGS4 act: -7.5*; MrgX1 PAM: inactive; RGS4 block: inactive; MrgX1 antag: inactive; Cl transport mod: -0.58; MrgX1 ag: inactive

What do the screens show for `Cc1ccc(S(=O)(=O)N2CCCCC2)cc1NC(=O)CSc1nncn1-c1ccccc1`?
RGS4 act: inactive; MrgX1 PAM: inactive; RGS4 block: inactive; MrgX1 antag: inactive; Cl transport mod: -2.3; MrgX1 ag: inactive

How did COc1ccc(-n2c(C)cc(/C=C(\C#N)C(=O)NCc3ccco3)c2C)cc1 do in these assays?
RGS4 act: inactive; MrgX1 PAM: inactive; RGS4 block: inactive; MrgX1 antag: -4.9*; Cl transport mod: -1.4; MrgX1 ag: inactive

Results for Cc1c(N2C(=O)CS/C2=N\N=C\c2ccccc2O)c(=O)n(-c2ccccc2)n1C ?
RGS4 act: inactive; MrgX1 PAM: inactive; RGS4 block: inactive; MrgX1 antag: inactive; Cl transport mod: 0.14; MrgX1 ag: inactive

What do the screens show for `NS(=O)(=O)c1ccc(-c2ccc(/C=C3\SC(=S)N(C4CCS(=O)(=O)C4)C3=O)o2)cc1` (centres undefined)?
RGS4 act: inactive; MrgX1 PAM: inactive; RGS4 block: inactive; MrgX1 antag: -8.6*; Cl transport mod: 0.071; MrgX1 ag: inactive

What do the screens show for `CC(C)OCCCn1c(=S)[nH]c2cc3c(cc2c1=O)OCO3`?
RGS4 act: inactive; MrgX1 PAM: inactive; RGS4 block: inactive; MrgX1 antag: inactive; Cl transport mod: 12*; MrgX1 ag: inactive

How did Cc1ccc(C(=O)Nc2ccncc2)c(C)c1 do in these assays?
RGS4 act: inactive; MrgX1 PAM: inactive; RGS4 block: inactive; MrgX1 antag: inactive; MrgX1 ag: inactive

How did Cc1cc(Cl)c(S(=O)(=O)N/N=C/c2ccc3c(c2)OCO3)c(Cl)c1 do in these assays?
RGS4 act: -8.2*; MrgX1 PAM: inactive; RGS4 block: inactive; MrgX1 antag: inactive; Cl transport mod: -1.6; MrgX1 ag: inactive

How did O=[N+]([O-])c1ccc(Oc2cccc(Br)c2)c2ccncc12 do in these assays?
RGS4 act: inactive; MrgX1 PAM: 7.9*; RGS4 block: inactive; MrgX1 antag: inactive; MrgX1 ag: inactive

How did Cc1ccc(-c2cc(Cc3ccc(F)cc3)c(=O)[nH]n2)cc1 do in these assays?
RGS4 act: inactive; MrgX1 PAM: inactive; RGS4 block: inactive; MrgX1 antag: inactive; Cl transport mod: -0.94; MrgX1 ag: inactive

What do the screens show for `CN1C2CCC1CC(NC(=O)CSCc1ccc(Cl)cc1Cl)C2` (centres undefined)?
RGS4 act: inactive; MrgX1 PAM: inactive; RGS4 block: inactive; MrgX1 antag: inactive; Cl transport mod: -0.23; MrgX1 ag: inactive

Results for O=C(N/N=C/c1ccc[nH]1)c1ccc(COc2cccc3cccnc23)cc1 ?
RGS4 act: inactive; MrgX1 PAM: 7.8*; RGS4 block: inactive; MrgX1 antag: -7.2*; Cl transport mod: -2.8; MrgX1 ag: inactive

How did Cc1ccccc1SCC(=O)Nc1cc(C(F)(F)F)ccc1N1CCOCC1 do in these assays?
RGS4 act: inactive; MrgX1 PAM: 11*; RGS4 block: inactive; MrgX1 antag: inactive; MrgX1 ag: inactive

What do the screens show for `O=C(Cc1ccc(S(=O)(=O)N2CCOCC2)s1)N1CCN(S(=O)(=O)c2cccc(Cl)c2)CC1`?
RGS4 act: inactive; MrgX1 PAM: inactive; RGS4 block: inactive; MrgX1 antag: inactive; MrgX1 ag: inactive
